Test system: MS2 coat protein
Test: apparent Kd, MS2 coat protein; higher = weaker binding; RNA-MaP array; FMN 200 µM where present
Summary of the method: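 On Illumina sequencing-chip clusters, designs were transcribed by stalled E. coli RNA polymerase and titrated with SNAP-549-labelled MS2 coat protein (0.7 or 1.5 nM, doubling to 3 µM), without and then with constant ligand, in 100 mM Tris-HCl pH 7.5, 80 mM KCl, 4 mM MgCl2, BSA, DTT, yeast tRNA and Tween-20. Apparent Kd is the median of filtered per-cluster curve fits to green signal normalised to red-channel RNA signal and control-cluster median Fmax.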

[1] = designed as: OFF switch for flavin mononucleotide, no ligand
[2] = ligand present: flavin mononucleotide, designed as: OFF switch for flavin mononucleotide
[3] = designed as: ON switch for flavin mononucleotide, no ligand
[4] = ligand present: flavin mononucleotide, designed as: ON switch for flavin mononucleotide

| Sequence | apparent Kd [1] [nM] | apparent Kd [2] [nM] | apparent Kd [3] [nM] | apparent Kd [4] [nM] |
| --- | --- | --- | --- | --- |
| AUAAGCUCGUCAGGAUAUACGUCACUGCUUCGGCAGUGAGGUAUGAUCACAUGAGGAUCACCCAUGUAGAAGGGACGAGCUUAU | 5.63 | 8.57 | – | – |
| AUAAUGUAAGGAUAUAUGAAUCACGGUGAUACACCGUGAAGAUAGAAGGUACAUGAGGAUCACCCAUGUAGGGC | 50.5 | 220 | – | – |
| AUAAUGUAAGGAUAUCAGUCGACUAGCUGCGGCUAGUCGACUGAGAAGGUACAUGAGGAUCACCCAUGUGUUUC | 40.9 | 183 | – | – |
| AUAAUGUAAGGAUAUCAGUCGUAAUUAAUUUAAUUAUCGACUGAGAAGGUACAUGAGGAUCACCCAUGUGGUCA | 916 | 102 | – | – |
| AUAAUGUGAGGAUAUACAUGAGGAUCACCCAUGUAAUUAAAUCGGAGAGCCACAUUUCGUAGAAGGUACAUUUA | 20.7 | 22.6 | – | – |
| AUACACACGACAGGAUAUGGAAUGUAAGCUCAGAGACAUGAGGAUCACCCAUGUACCUGUCUUGCCCAGAAGGGUCGCAAAAGA | – | – | 327 | 64.5 |
| AUACAUGAGGAUCACCCAUGUUACUGGGUCUUAAUAGAACGUAGAAGGAUGAUAUUAUAAAUAACAUAGGAUAUACAAUAUUGU | 132 | 64.2 | – | – |
| AUACAUGUCCGAGGAUAUCUGGAAACAUUUUCAAGAGAAGGCGGACAUGAGGAUCACCCAUGUCUCUCCUCAUCAAAUCCAAGU | 7.84 | 46.6 | – | – |
| AUACCACGAGGAUAUCGUCUAUUUCACAUGAGGAUCACCCAUGUUAUCUUUGUUUCGUUUCGAGAAGGCGUGUUUU | 33.1 | 23.2 | – | – |
| AUACCACGAGGAUAUCGUCUCUCCCACAUGAGGAUCACCCAUGUUAUCCAUGUUUCGUUUCGAGAAGGCGUGGGUU | 83.2 | 70.2 | – | – |
| AUACCUUAUGAGAAGGCGAUCAUGAAACAUGAUCGAGGAUAUCAUGUAAACAUGAGGAUCACCCAUGUAUGGGUAUUAUGGUAG | – | – | 34 | 10.5 |
| AUACUCAUGUAAGGAUAUGCAGCCGAACCGGCUGCAGAAGGUACUAUAAUACAUGAGGAUCACCCAUGUCAAAAUAAAAUAGUU | – | – | 52 | 21.5 |
| AUACUCAUGUAAGGAUAUGCAGCCGUUUCGGCUGCAGAAGGUACUAUAAUACAUGAGGAUCACCCAUGUCUCUCGCAUUGCGAG | – | – | 131 | 178 |
| AUACUUAAUGAAGGAUAUCUUAGCAUAAACCUGAGAGAAGGUCAUUAUUACAUGAGGAUCACCCAUGUUGUAGUUAAUGGGUAA | 199 | 254 | – | – |
| AUACUUAAUGAAGGAUAUCUUAGCAUAAACCUGAGAGAAGGUCAUUAUUACAUGAGGAUCACCCAUGUUGUGGUUAAUGGGUAA | 264 | 327 | – | – |
| AUAGCUCCCUAGAAGGGCCAACCAGUAUUCCAUCAGGUAUUUGCGGUAGGUAGGAUAUGGGACAUGAGGAUCACCCAUGUGUAG | – | – | 35.8 | 25.8 |
| AUAUAUAAUAAGAAGGUGCCAGCGAGAGCUGCACAUGAGGAUCACCCAUGUUGUCGGUGACGACGCAAGGAUAUUAUUAUAUAU | – | – | 56.8 | 18.5 |
| AUAUAUAGUGUGAGGAUAUGCUGGUCCUUGGAUCAGCAGAAGGCACAUGAGGAUCACCCAUGUAGUUAAAUAUA | 36 | 107 | – | – |
| AUAUCUUGUCGAGGAUAUGUUGUAUUGAUCUGAAAACAUGAGGAUCACCCAUGUAUACGGUGGGAACAGAAGGUGAAUGUAGAA | 574 | 715 | – | – |
| AUAUGAUAGAUAGGAUAUACAGAUGAAUAAUAAGUAGAAGGAUCAAAUGGGAAUUAUACAUGAGGAUCACCCAUGUUUUUGGAU | – | – | 50.1 | 32.1 |
| AUAUGAUAGAUAGGAUAUACAGUUGAAUAAUAAGUAGAAGGAUCAAAUGGGAAUUAUACAUGAGGAUCACCCAUGUUUUUGGAU | – | – | 44.1 | 35.8 |
| AUAUUGUGAGGAUAUCCAAUAUAUGACAUGAGGAUCACCCAUGUUUCCACUCGUACCUCCGGAGAAGGCACAUUUU | 27 | 24 | – | – |
| AUAUUGUGAGGAUAUGAACUUAGUAUCGAAACAUACUAAGUUCAGAAGGCACAUGAGGAUCACCCAUGUUUCUC | 68.6 | 430 | – | – |
